From ChEMBL document CHEMBL1125455, “Novel anthraquinone inhibitors of human leukocyte elastase and cathepsin G” (J Med Chem, 1992)
Calls of active or inactive are those of the source. No cut-off for these calls is given here.

How the values were obtained:
[1] = target: T1, Cathepsin G (Homo sapiens) (UniProt P08311); test: Inhibitory activity against Cathepsin G (CatG) at 55 uM concentration
T1 sequence (whole entry): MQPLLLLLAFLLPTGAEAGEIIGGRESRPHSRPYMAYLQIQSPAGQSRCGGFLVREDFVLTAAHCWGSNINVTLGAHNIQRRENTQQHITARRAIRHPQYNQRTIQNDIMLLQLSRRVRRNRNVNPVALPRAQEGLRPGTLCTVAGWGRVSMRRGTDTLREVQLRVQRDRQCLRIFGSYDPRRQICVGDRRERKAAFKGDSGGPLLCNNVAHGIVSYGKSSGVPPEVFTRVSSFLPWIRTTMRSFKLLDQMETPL

[2] = target: T2, Neutrophil elastase (Homo sapiens) (UniProt P08246); test: Inhibitory activity against Human Leukocyte Elastase (HLE) at 55 uM concentration
T2 sequence (whole entry): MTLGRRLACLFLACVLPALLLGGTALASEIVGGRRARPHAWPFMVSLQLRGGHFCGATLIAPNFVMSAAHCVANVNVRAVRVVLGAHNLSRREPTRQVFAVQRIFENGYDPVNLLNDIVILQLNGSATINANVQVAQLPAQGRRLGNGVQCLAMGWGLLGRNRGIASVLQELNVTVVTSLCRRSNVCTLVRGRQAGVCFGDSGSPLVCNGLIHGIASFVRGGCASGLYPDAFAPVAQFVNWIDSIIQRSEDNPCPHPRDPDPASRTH

Neutrophil elastase [3] = target: T3, Neutrophil elastase (Homo sapiens, UniProt P08246); test: Compound was tested for the enzyme inhibitory activity against Human Leukocyte Elastase (HLE) at 55 uM concentration
T3 sequence (P08246 whole entry): T2 sequence (whole entry)

[4] = target: T4, Chymotrypsin-like elastase family member 2A (Sus scrofa) (UniProt P08419); test: Inhibitory activity against Porcine Pancreatic Elastase (PPE) at 55 uM concentration; NI = no inhibition
T4 sequence (whole entry): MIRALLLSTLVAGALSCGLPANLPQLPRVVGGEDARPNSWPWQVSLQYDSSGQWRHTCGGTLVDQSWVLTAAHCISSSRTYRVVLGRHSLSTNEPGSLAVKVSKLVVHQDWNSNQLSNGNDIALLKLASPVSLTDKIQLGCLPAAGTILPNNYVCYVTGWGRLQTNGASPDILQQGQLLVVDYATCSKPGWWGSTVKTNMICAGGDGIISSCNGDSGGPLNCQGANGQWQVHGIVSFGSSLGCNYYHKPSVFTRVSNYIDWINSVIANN

[5] = target: Chymotrypsinogen A (Bos taurus) (UniProt P00766); test: Inhibitory activity against Chymotrypsinogen at 55 uM concentration
[6] = target: T4, Chymotrypsin-like elastase family member 2A (Sus scrofa); test: Inhibitory activity against Porcine Pancreatic Elastase (PPE) at 30 uM concentration; NI = no inhibition
[7] = target: T2, Neutrophil elastase (Homo sapiens); test: Inhibitory activity against Human Leukocyte Elastase (HLE) at 30 uM concentration
Neutrophil elastase [8] = target: T3, Neutrophil elastase; test: Compound was tested for the enzyme inhibitory activity against Human Leukocyte Elastase (HLE) at 30 uM concentration
[9] = target: T1, Cathepsin G (Homo sapiens); test: Inhibitory activity against Cathepsin G (CatG) at 30 uM concentration
[10] = target: T2, Neutrophil elastase (Homo sapiens); test: Inhibitory activity against Human Leukocyte Elastase (HLE) at 28 uM concentration
[11] = target: T4, Chymotrypsin-like elastase family member 2A (Sus scrofa); test: Inhibitory activity against Porcine Pancreatic Elastase (PPE) at 28 uM concentration; NI = no inhibition
[12] = target: Chymotrypsinogen A (Bos taurus) (UniProt P00766); test: Inhibitory activity against Chymotrypsinogen at 28 uM concentration; NI = no inhibition
Neutrophil elastase [13] = target: T3, Neutrophil elastase; test: Compound was tested for the enzyme inhibitory activity against Human Leukocyte Elastase (HLE) at 28 uM concentration
[14] = target: T1, Cathepsin G (Homo sapiens); test: Inhibitory activity against Cathepsin G (CatG) at 28 uM concentration
[15] = target: T1, Cathepsin G (Homo sapiens); test: Inhibitory activity against Cathepsin G (CatG) at 53 uM concentration
How it was run: (§1)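 Percent inhibition of enzyme activity at a single inhibitor concentration. Assays run at 25 °C in 0.1 M HEPES, 0.5 M NaCl, pH 7.5, with 9-11% DMSO. The method otherwise follows an earlier report.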

[16] = target: T4, Chymotrypsin-like elastase family member 2A (Sus scrofa); test: Inhibitory activity against Porcine Pancreatic Elastase (PPE) at 53 uM concentration; NI = no inhibition; how it was run: as §1
[17] = target: Chymotrypsinogen A (Bos taurus) (UniProt P00766); test: Inhibitory activity against Chymotrypsinogen at 53 uM concentration; how it was run: as §1
[18] = target: T2, Neutrophil elastase (Homo sapiens); test: Inhibitory activity against Human Leukocyte Elastase (HLE) at 53 uM concentration; how it was run: as §1
Neutrophil elastase [19] = target: T3, Neutrophil elastase; test: Compound was tested for the enzyme inhibitory activity against Human Leukocyte Elastase (HLE) at 53 uM concentration; how it was run: as §1
[20] = target: T2, Neutrophil elastase (Homo sapiens); test: Inhibitory activity against Human Leukocyte Elastase (HLE) at 52 uM concentration
[21] = target: Chymotrypsinogen A (Bos taurus) (UniProt P00766); test: Inhibitory activity against Chymotrypsinogen at 52 uM concentration; NI = no inhibition
[22] = target: T4, Chymotrypsin-like elastase family member 2A (Sus scrofa); test: Inhibitory activity against Porcine Pancreatic Elastase (PPE) at 52 uM concentration; NI = no inhibition
Neutrophil elastase [23] = target: T3, Neutrophil elastase; test: Compound was tested for the enzyme inhibitory activity against Human Leukocyte Elastase (HLE) at 52 uM concentration
[24] = target: T1, Cathepsin G (Homo sapiens); test: Inhibitory activity against Cathepsin G (CatG) at 65 uM concentration
[25] = target: T4, Chymotrypsin-like elastase family member 2A (Sus scrofa); test: Inhibitory activity against Porcine Pancreatic Elastase (PPE) at 65 uM concentration; NI = no inhibition
Neutrophil elastase [26] = target: T3, Neutrophil elastase; test: Compound was tested for the enzyme inhibitory activity against Human Leukocyte Elastase (HLE) at 65 uM concentration
[27] = target: T2, Neutrophil elastase (Homo sapiens); test: Inhibitory activity against Human Leukocyte Elastase (HLE) at 65 uM concentration
Neutrophil elastase [28] = target: T3, Neutrophil elastase; test: Compound was tested for the enzyme inhibitory activity against Human Leukocyte Elastase (HLE) at 27 uM concentration
[29] = target: Chymotrypsinogen A (Bos taurus) (UniProt P00766); test: Inhibitory activity against Chymotrypsinogen at 27 uM concentration
[30] = target: T1, Cathepsin G (Homo sapiens); test: Inhibitory activity against Cathepsin G (CatG) at 27 uM concentration
[31] = target: T4, Chymotrypsin-like elastase family member 2A (Sus scrofa); test: Inhibitory activity against Porcine Pancreatic Elastase (PPE) at 27 uM concentration; NI = no inhibition
[32] = target: T2, Neutrophil elastase (Homo sapiens); conditions: 27 uM

## Cc1ccc2c(c1O)C(=O)c1c(O)cc(O)cc1C2=O
[1]
  inhibition: 13%
[2]
  inhibition: 100%
Neutrophil elastase [3]
  IC50: 21 µM
[4]
  inhibition: inactive
[5]
  inhibition: 5%

## COc1cc(OC)c2c(c1)C(=O)c1cc(C(Br)Br)cc(OC)c1C2=O
[6]
  inhibition: inactive
[7]
  inhibition: 61%
Neutrophil elastase [8]
  IC50: 17 µM
[9]
  inhibition: 24%

## Cc1cc(O)c2c(c1)C(=O)c1cccc(O)c1C2=O [CHRYSOPHANOL]
[10]
  inhibition: 79%
[11]
  inhibition: inactive
[12]
  inhibition: inactive
Neutrophil elastase [13]
  IC50: 18 µM
[14]
  inhibition: 39%

## Cc1cc(O)c2c(c1)C(=O)c1cc(O)cc(O)c1C2=O [EMODIN]
[15]
  inhibition: 42%
[16]
  inhibition: inactive
[17]
  inhibition: 2%
[18]
  inhibition: 55%
Neutrophil elastase [19]
  IC50: 52 µM

## CC(=O)Oc1cc(OC(C)=O)c2c(c1)C(=O)c1ccc(C)c(OC(C)=O)c1C2=O
[20]
  inhibition: 96%
[21]
  inhibition: inactive
[22]
  inhibition: inactive
Neutrophil elastase [23]
  IC50: 12 µM

## COc1cc(O)c2c(c1)C(=O)c1cc(C)cc(O)c1C2=O [PHYSCION]
[24]
  inhibition: 39%
[25]
  inhibition: inactive
Neutrophil elastase [26]
  IC50: 6.2 µM
[27]
  inhibition: 100%

## COc1cc(OC)c2c(c1)C(=O)c1ccc(C)c(O)c1C2=O
Neutrophil elastase [28]
  IC50: 13 µM
[29]
  inhibition: 7%
[30]
  inhibition: 4%
[31]
  inhibition: inactive
[32]
  inhibition: 80%
